# Hits are enriched below; roughly 1.8% of the tested compounds scored in any of these assays.
# STAT3 inh-1: inhibitors of IL-6 induced STAT3 signaling; U3A cells, IL-6 STAT3-luciferase reporter, luminescence; host cell line lacks STAT1; inhibition, % at 5.5 µM; 190,000 compounds, 0.89% hits; AID 862;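 active means inhibition above the mean inhibition across all screened compounds plus 3 SD, cut at about 44% in these data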
# TRAIL sens C8: caspase-8 TRAIL sensitization | NB7+C8 cells + TRAIL, ATPlite viability luminescence | inhibition (viability loss, TRAIL sensitization), % at 10 µM | 360,000 compounds, 1% hits | AID 624354;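 active means compounds causing at least 50% loss of cell viability in the single-dose screen, relative to plate controls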
# STAT3 act: STAT3 signaling activation; U3A cells, IL-6 STAT3-luciferase reporter, luminescence; 100% = signal with IL-6 EC80 alone; activation (% of control), % at 5.6 µM; 190,000 compounds, 0.91% hits;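 active means activation above the screen-wide mean of compound activation plus 3 SD, cut at about 130% in these data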
#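 Material: STAT1-lacking human U3A cells, STAT3 luciferase reporter | Benchmarks: IL-6-only wells as 100% reference | Probe or stimulus: IL-6 (33 ng/mL) | Timing: Compound 1 h, then IL-6 6 h at 37 °C | Detection: Luminescence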
# PPC-1+TRAIL kill: kills PPC-1 cancer cells in the presence of TRAIL | PPC-1 cells + TRAIL, ATPLite viability luminescence | cell killing (% activity), % at 4 µM or 5 µM | 220,000 compounds, 0.41% hits | AID 1443;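 active means cell killing above 50% in the first pass at 4 µM, then a duplicate retest at 5 µM averaging 50% or more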
# STAT1 inh: inhibitors of IFN-gamma induced STAT1 signaling. NIH 3T3 STAT1-luciferase reporter, luminescence. inhibition, % at 5.5 µM. 200,000 compounds, 0.35% hits. AID 920;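 active means inhibition above a set limit, the mean inhibition across all tested compounds plus 3 SD, cut at about 34% in these data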
# STAT3 inh-2: confirmation of STAT3 signaling inhibitors; AID 1265; 1,200 compounds, 45% hits; shares compounds with STAT3 inh-1; inhibition, % at 5.7 µM; U3A cells, IL-6 STAT3 luciferase reporter, luminescence; cell line lacks STAT1;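 active means inhibition above the hit cutoff computed for the primary STAT3 screen, cut at about 44% in these data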
# NFkB inh 2: inhibits NF-kappaB, counter-screen to STAT3 inhibitors; shares compounds with STAT3 inh-1; HEK293T NF-kB luciferase reporter, TNF-alpha induced; AID 1308; inhibition, % at 5.7 µM; 1,200 compounds, 36% hits;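 active means inhibition above the mean of solvent-only control wells plus 3 SD, cutoff set per campaign, cut at about 13% in these data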
# STAT1 inh STAT3c: STAT1 inhibition in STAT3 inhibitor counter-screen; inhibition, % at 5.7 µM; 1,200 compounds, 27% hits; NIH 3T3 STAT1-luciferase reporter, IFN-gamma induced, luminescence; shares compounds with STAT3 inh-1;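 active means inhibition above the mean plus 3 SD of solvent-only control wells, limit set per screening run, cut at about 16% in these data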
# A number is an active result; 0 = inactive; - = not tested or not shown.
SMILES,STAT3 inh-1,TRAIL sens C8,STAT3 act,PPC-1+TRAIL kill,STAT1 inh,STAT3 inh-2,NFkB inh 2,STAT1 inh STAT3c
O=C(/C=C/c1ccc([N+](=O)[O-])cc1)Nc1ncc([N+](=O)[O-])s1,49.5,59.5,0,0,0,0,0,0
CC(=O)N1CCN(S(=O)(=O)c2c(C)n(C)c(=O)n(C)c2=O)CC1,-,0,-,-,-,-,-,-
COc1cc(C(O)c2nc(-c3cccs3)cs2)ccc1F (stereo not given),-,0,-,-,-,-,-,-
COC1=C(N)C(=O)c2nc(-c3nc(C(=O)O)c(C)c(-c4ccc(OC)c(OC)c4O)c3N)ccc2C1=O,105.5,-,0,0,0,103.2,97.4,85.3
Cn1c(-c2ncc(F)cc2F)cc2onc(-c3c(F)cccc3Cl)c2c1=O,-,0,-,-,-,-,-,-
Cn1c(Cc2cccs2)nnc1SCC(=O)N1CCCc2ccccc21,0,0,0,0,0,-,-,-
NC(=O)c1ccsc1NC(=O)COC(=O)Cc1cccc2ccccc12,75,0,0,0,0,74,19,20
O=C(Nc1ccc(S(=O)(=O)N2CCOCC2)cc1)c1ccc(CN2CCc3ccccc3C2)cc1,83,-,0,0,0,88,42,33
COc1ccc(Br)cc1/C(C)=N/NC1=NCCN1,54,0,0,0,0,47,0,0
CCOC(=O)Cc1csc(NC(=O)c2cc3ccccc3o2)n1,0,0,0,0,0,-,-,-
CN1/C(=C\C(=O)C[n+]2ccc(C(=O)c3ccccc3)cc2)C(C)(C)c2ccccc21,56,55,0,0,0,61,0,0
Cc1ccc(O)c(NC(=S)NC(=O)C(C)C)c1,-,0,-,0,-,-,-,-
O=C(Nc1ccc(S(=O)(=O)N2CCCCC2)cc1)c1ccncc1,0,0,0,0,0,-,-,-
Cc1ccc2nc(NC(=O)CSCC(=O)OCC(=O)c3ccc(Br)cc3)sc2c1,87,0,0,0,36,67,23,33
CCNC(=S)Nc1cccc(F)c1C,0,0,0,0,0,-,-,-
COc1ccc(Nc2nc(C)cc(C)c2C#N)c(OC)c1,-,0,-,-,-,-,-,-
CN(C)c1ncnc2c1nnn2C1OC(CO)C(O)C1O (stereo not given),-,0,-,-,-,-,-,-
c1ccc(-c2nnc(NC3=NCCC3)o2)cc1,44,0,0,0,0,0,0,0
Cc1[nH]c2ccccc2c1CCC(N)=O,0,0,0,0,0,-,-,-
Cc1sc2ncnc(NCc3cccs3)c2c1C,48,0,0,0,0,0,0,0
CCc1ccc(NC(=O)c2ccc(C3SCC(=O)N3CCc3ccccc3)cc2)cc1 (stereo not given),46,0,0,0,0,48,15,0
COc1ccc(Cc2noc(CN3CCCN(Cc4ccc(F)cc4)CC3)n2)cc1OC,0,0,0,-,0,-,-,-
COc1ccc2c(=O)cc(-c3ccncc3)oc2c1OC,-,0,-,-,-,-,-,-
COc1cccc(-c2cn3nc(C)c(C)nc3n2)c1,0,0,0,0,0,-,-,-
Nc1nn(-c2cccc(F)n2)cc1-c1ccc(Cl)cc1,58,0,0,0,0,0,0,0
O=C(Nc1ncc2c(n1)-c1ccccc1CC2)C1CC1,45,0,0,0,0,0,0,0
O=C(Nc1ccc(N2CCOCC2)nc1)c1ccc(C(F)(F)F)cc1,60.8,0,0,0,0,59.2,0,0
CCOc1ccc(C(=O)NCCc2ccccc2)cc1,54.9,0,0,0,0,0,0,0
